Test results published in ChEMBL document CHEMBL4619779, “Tideglusib and Its Analogues As Inhibitors of Staphylococcus aureus SrtA” (J Med Chem, 2020).
pIC50: −log10 of the molar value. In brackets after ≈: the same amount, converted by molar mass. Activity calls are given as the source filed them. The rule behind the calls is not given here.

Legend:
Staphylococcus aureus [1] = experiment: Antibacterial activity against Staphylococcus aureus subsp. aureus str. Newman assessed as reduction in bacterial growth incubated for 24 hrs; format: functional
Outline: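 Overnight culture diluted 1:1000 in TSB, grown to A600 0.6-0.8, then diluted 1:400 in TSB. Aliquots incubated with the compound at a range of concentrations. A600 read every 1 hr for 24 hr to build growth curves. Technical triplicates per point; three independent experiments.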

Sortase A [2] = target: T1, Sortase A (Staphylococcus aureus, UniProt Q9S446, DELTAN24); experiment: Inhibition of Staphylococcus aureus SrtA delta N24 mutant expressed in Escherichia coli BL21 (DE3) using Abz-LPATG-Dnp substrate incubated for 20 mins by FRET-based assay
Outline: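 His-tagged SrtAΔN24 (1 µM) was preincubated 20 min at rt with compound (0.2–100 µM) in 50 mM Tris-HCl pH 7.5, 150 mM NaCl, 5 mM CaCl2. Abz-LPATG-Dnp was added at 10 µM and fluorescence (ex 309 / em 420 nm) was read each minute for 20 min. IC50 came from a sigmoidal fit. Technical triplicates, three independent experiments.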

Sortase A [3] = target: T1, Sortase A; experiment: Inhibition of Staphylococcus aureus SrtA delta N24 mutant expressed in Escherichia coli BL21 (DE3) assessed as reduction in IsdA (64 to 323 residues) transpeptidation incubated for 20 mins by SDS-PAGE analysis
Outline: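 His-tagged SrtAΔN24 (100 µg) was preincubated 20 min at rt with compound (1–25 µM) in 50 mM Tris-HCl pH 7.5, 150 mM NaCl, 5 mM CaCl2. IsdA64-323 (150 µg) and 3 mM Gly3 were then added for 1.5 hr at 37 °C. […] Three independent experiments.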

[4] = test system: Sortase A (Staphylococcus aureus), Q9S446 [UNDEFINED MUTATION]; experiment: Covalent inhibition of Staphylococcus aureus SrtA delta N24 mutant expressed in Escherichia coli BL21 (DE3) assessed as reduction in IsdA (64 to 323 residues) transpeptidation incubated for 20 mins followed by 10 fold compound dilution by SDS-PAGE analysis
[5] = test system: Sortase A (Staphylococcus aureus), Q9S446 [UNDEFINED MUTATION]; experiment: Inhibition of SrtA delta N24 mutant in Staphylococcus aureus subsp. aureus str. Newman reduction in abundance of anchored SpA by Western blot analysis
Outline: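 Newman was diluted 1:1000 and grown at 37 °C with inhibitor to A600 3.0. Cells were PBS-washed and digested with lysozyme for 30 min at 37 °C. Protoplasts were removed and the supernatant (cell wall fraction) was separated by SDS-PAGE and immunoblotted for SpA, with ClpP as the loading control. Three independent experiments.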

[6] = test system: Sortase A (Staphylococcus aureus), Q9S446 [UNDEFINED MUTATION]; experiment: Covalent binding affinity to Staphylococcus aureus SrtA delta N24 mutant assessed as induction of m/z shift incubated for 12 hrs by ESI-LC/MS analysis
Outline: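 His-tagged SrtAΔN24 preincubated 12 hr with or without a 10-fold excess of compound. Diluted in 50% acetonitrile / 0.2% formic acid, run on a C8 column with a 10–90% acetonitrile gradient over 11 min, then ESI-TOF MS. MTSET served as the covalent reference.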

[7] = test system: Sortase A (Staphylococcus aureus), Q9S446 [UNDEFINED MUTATION]; experiment: Inhibition of SrtA delta N24 mutant in Staphylococcus aureus subsp. aureus str. Newman reduction in abundance of anchored SpA by FITC-labeled human IgG fluorescence based assay
Outline: (§1)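 Newman wild type and ΔsrtA were diluted 1:1000 in TSB and grown at 37 °C with inhibitor until A600 reached 1.0. Cells were PBS-washed, labelled with FITC-human IgG for 30 min at rt, and washed again before fluorescence was read. Triplicate wells, three independent experiments, unpaired two-tailed t-test.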

[8] = Solubility in PBS in presence of 1% DMSO by LC/MS analysis; format: physicochemical; conditions: PBS with 1% DMSO
[9] = test system: Sortase A (Staphylococcus aureus), Q9S446 [UNDEFINED MUTATION]; experiment: Inhibition of Staphylococcus aureus SrtA delta N24 mutant expressed in Escherichia coli BL21 (DE3) using Abz-LPATG-Dnp substrate incubated for 20 mins in presence of 0.01% v/v Triton X-100 by FRET-based assay
Staphylococcus aureus [10] = experiment: Antibiofilm activity against Staphylococcus aureus subsp. aureus str. Newman assessed as reduction in biofilm biomass at 25 to 100 uM incubated for 18 hrs by Crystal violet staining assay; format: functional, organism-based
Outline: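 Overnight culture diluted 1:100 in TSB, plated in quadruplicate with inhibitor, and held static at 37 °C for 18 hr. Wells rinsed with PBS, and the dried, fixed biofilm stained with 0.1% crystal violet for 15 min. Stain dissolved in 30% acetic acid and absorbance read at 595 nm. Three independent experiments.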

[11] = test system: Sortase A (Staphylococcus aureus), Q9S446 [UNDEFINED MUTATION]; experiment: Effect on structural folding of Staphylococcus aureus SrtA delta N24 mutant expressed in Escherichia coli BL21 (DE3 assessed as induction of gross structural perturbations by CD spectroscopy
Outline: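 SrtAΔN24 at 10 µM was incubated with compound dissolved in methanol, and CD spectra were recorded. Two independent experiments.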

[12] = test system: Sortase A (Staphylococcus aureus), Q9S446 [UNDEFINED MUTATION]; experiment: Time dependent inhibition of Staphylococcus aureus SrtA delta N24 mutant expressed in Escherichia coli BL21 (DE3) assessed as reduction in IsdA (64 to 323 residues) transpeptidation by SDS-PAGE analysis
[13] = test system: Sortase A (Staphylococcus aureus), Q9S446 [UNDEFINED MUTATION]; experiment: Reversible inhibition of Staphylococcus aureus SrtA delta N24 mutant expressed in Escherichia coli BL21 (DE3) assessed as reduction in IsdA (64 to 323 residues) transpeptidation incubated for 20 mins followed by 10 fold compound dilution by SDS-PAGE analysis
[14] = test system: Sortase A (Staphylococcus aureus), Q9S446 [UNDEFINED MUTATION]; experiment: Binding affinity to Staphylococcus aureus SrtA delta N24 mutant expressed in Escherichia coli BL21 (DE3 assessed as attenuation of NMR signals by CPMG-NMR analysis
Outline: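 NMR titration in 20 mM sodium phosphate pH 7.4, 100 mM NaCl, 2% DMSO, at 25 °C on a 600 MHz spectrometer with a cryoprobe.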

[15] = test system: Sortase A (Staphylococcus aureus), Q9S446 [UNDEFINED MUTATION]; experiment: Inhibition of SrtA delta N24 mutant in Staphylococcus aureus subsp. aureus str. Newman reduction in abundance of anchored SpA at 100 uM by FITC-labeled human IgG fluorescence based assay; outline: as §1

Row | SMILES | MIC (Staphylococcus aureus [1]) | pIC50 (Sortase A [2]) | pIC50 (Sortase A [3]) | further results
1 | CC(C)n1c(=O)sn(CCc2ccccc2)c1=O | 25 µg/mL (≈ 94.6 µM) | < 4.00 | < 4.30 | 
2 | O=c1sn(-c2cccc3ccccc23)c(=O)n1Cc1ccc(Cl)cc1 | 100 µg/mL (≈ 271 µM) | 6.15 | 4.64 | 
3 | O=c1sn(C2CCCC2)c(=O)n1C1CCCCC1 | 6.2 µg/mL (≈ 23.1 µM) | 4.99 | < 4.30 | 
4 | O=c1sn(-c2cccc3c2CCCC3)c(=O)n1Cc1ccccc1 | 50 µg/mL (≈ 148 µM) | 5.22 | 4.50 | 
5 | CCn1c(=O)sn(-c2c(C)noc2C)c1=O | > 100 µg/mL | 5.82 | 5.20 | 
6 | O=c1sn(-c2cccc3c2OCO3)c(=O)n1Cc1ccccc1 | > 100 µg/mL | 5.47 | 5.33 | 
7 | CCCCn1c(=O)sn(Cc2ccccc2)c1=O | 6.2 µg/mL (≈ 23.5 µM) | 5.08 | 4.67 | 
8 | CCn1c(=O)sn(-c2cccc3ccccc23)c1=O | > 100 µg/mL | 6.15 | 5.09 | 
9 | O=c1sn(Cc2ccccc2)c(=O)n1CCCl | 25 µg/mL (≈ 92.3 µM) | 5.70 | 4.78 | 
10 | Cc1noc(C)c1-n1sc(=O)n(C(C)C)c1=O | > 100 µg/mL | 4.90 | < 4.30 | 
11 | O=c1sn(CCc2ccccc2)c(=O)n1Cc1ccccc1 | 12.5 µg/mL (≈ 40 µM) | 5.00 | 4.37 | 
12 | Cn1c(=O)sn(Cc2ccccc2)c1=O | 12.5 µg/mL (≈ 56.2 µM) | 5.46 | 4.63 | 
13 | Cc1noc(C)c1-n1sc(=O)n(Cc2ccccc2Cl)c1=O | > 100 µg/mL | 6.22 | 5.43 | 
14 | O=c1sn(Cc2ccccc2)c(=O)n1Cc1ccc(Cl)c(Cl)c1 | 12.5 µg/mL (≈ 34 µM) | 5.54 | 4.71 | 
15 | CCn1sc(=O)n(Cc2ccc(Cl)cc2)c1=O | 6.2 µg/mL (≈ 22.9 µM) | 5.06 | < 4.30 | 
16 | O=c1sn(-c2cccc3ccccc23)c(=O)n1CCc1ccccc1 | > 100 µg/mL | 6.22 | 4.56 | 
17 | C[N+](C)(C)CCSS(C)(=O)=O |  |  |  | inhibition [4]: Active; inhibition [5]: Active; Activity [6]: 120 Da; inhibition [7]: Active
18 | Cc1noc(C)c1-n1sc(=O)n(Cc2ccccc2)c1=O | > 100 µg/mL | 6.10 | 5.34 | solubility [8]: 144 µg/mL; inhibition [9]: Active; Activity (Staphylococcus aureus [10]): Active; Activity [11]: inactive; TDI [12]: inactive; inhibition [13]: Active; Activity [14]: Dose-dependent effect; Activity [6]: inactive; inhibition [7]: Dose-dependent effect
19 | Cc1ccc(Cn2c(=O)sn(-c3c(C)noc3C)c2=O)cc1 | > 100 µg/mL | 5.96 | 5.33 | 
20 | CCn1sc(=O)n(Cc2ccc(C)cc2)c1=O | 6.2 µg/mL (≈ 24.8 µM) | 4.78 | < 4.30 | 
21 | O=c1sn(-c2cccc3ccccc23)c(=O)n1Cc1ccccc1O | > 100 µg/mL | 5.89 | 4.49 | 

Row | SMILES | MIC (Staphylococcus aureus [1]) | pIC50 (Sortase A [2]) | pIC50 (Sortase A [3]) | further results
22 | O=c1sn(-c2cccc3ccccc23)c(=O)n1Cc1cccc(O)c1 | > 100 µg/mL | 5.80 | 5.04 | 
23 | O=c1sn(-c2cccc3ccccc23)c(=O)n1Cc1ccc(F)cc1 | 100 µg/mL (≈ 284 µM) | 5.39 | 5.23 | 
24 | Cn1c(=O)sn(-c2cccc3ccccc23)c1=O | 100 µg/mL (≈ 387 µM) | 6.10 | 5.10 | 
25 | Cc1noc(C)c1-n1sc(=O)n(Cc2ccc(Cl)cc2)c1=O | > 100 µg/mL | 6.00 | 5.39 | 
26 | Cc1noc(C)c1-n1sc(=O)n(Cc2ccc(Cl)c(Cl)c2)c1=O | > 100 µg/mL | 6.05 | 5.47 | 
27 | CCCCn1c(=O)sn(-c2c(C)noc2C)c1=O | > 100 µg/mL | 5.96 | 5.39 | 
28 | CC(C)n1c(=O)sn(Cc2ccccc2)c1=O | 6.2 µg/mL (≈ 24.8 µM) | < 4.00 | < 4.30 | 
29 | Cc1ccc(Cn2c(=O)sn(Cc3ccccc3)c2=O)cc1 | 12.5 µg/mL (≈ 40 µM) | 5.29 | 4.45 | 
30 | CCCCn1c(=O)sn(-c2cccc3ccccc23)c1=O | 100 µg/mL (≈ 333 µM) | 6.05 | 4.90 | 
31 | CCCNC1=C(c2ccccc2)C(=O)C2C(/C=C/S(=O)(=O)c3ccccc3)=CC=CC2C1=O (centres undefined) |  |  |  | inhibition [15]: inactive
32 | Cc1ccc(Cn2c(=O)sn(-c3cccc4ccccc34)c2=O)cc1 | 100 µg/mL (≈ 287 µM) | 5.92 | 4.90 | 
33 | O=c1sn(Cc2ccccc2)c(=O)n1-c1cccc(F)c1 | 12.5 µg/mL (≈ 41.3 µM) | < 4.00 | < 4.30 | 
34 | CCn1sc(=O)n(CCc2ccccc2)c1=O | 6.2 µg/mL (≈ 24.8 µM) | 4.79 | < 4.30 | 
35 | O=c1sn(-c2cccc3c2CCC3)c(=O)n1Cc1ccccc1 | > 100 µg/mL | 5.36 | 4.34 | 
36 | COc1ccc(Cn2c(=O)sn(-c3c(C)noc3C)c2=O)cc1 | > 100 µg/mL | 5.92 | 5.30 | 
37 | O=c1sn(-c2cccc3ccccc23)c(=O)n1Cc1ccc(Cl)c(Cl)c1 | 50 µg/mL (≈ 124 µM) | 6.05 | 4.84 | 
38 | O=c1sn(-c2cccc3ccccc23)c(=O)n1Cc1ccc(O)cc1 | 100 µg/mL (≈ 285 µM) | 5.59 | 5.33 | 
39 | O=c1sn(Cc2ccccc2)c(=O)n1Cc1ccccc1Cl | 12.5 µg/mL (≈ 37.6 µM) | 5.47 | 4.55 | 
40 | O=c1sn(Cc2ccccc2)c(=O)n1Cc1ccccc1 | 12.5 µg/mL (≈ 41.9 µM) | 5.15 | 4.89 | 
41 | O=c1sn(CCc2ccccc2)c(=O)n1C1CCCCC1 | 12.5 µg/mL (≈ 41.1 µM) | < 4.00 | < 4.30 | 
42 | CCCCn1sc(=O)n(CCCC)c1=O | 3.1 µg/mL (≈ 13.5 µM) | 4.36 | < 4.30 | 
